Experimental findings from ChEMBL document CHEMBL4513216, “Probing the Open Global Health Chemical Diversity Library for Multistage-Active Starting Points for Next-Generation Antimalarials” (ACS Infect Dis, 2020) are described below.

This data set is described as follows: Toxicity liver stage against HepG2, at 10uM. In kind it is cell-based. Also noted: test concentration 10 uM, cell line HepG2-A16-CD81EGFP. The settings on record: human, HepG2-A16-CD81EGFP cells; read-out: INHIBITION
In short, it runs like this:
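Uninfected HepG2-A16-CD81EGFP cells, 3 × 10^3 per well, 1536-well, plated on prespotted compound at 10 μM final, parasite-free screening media added to match infected plates; puromycin 10 μM positive, DMSO 0.5% negative; run in parallel with 48 h PbLuc assay at 37 °C, 5% CO2; viability by CellTiter-Glo luminescence, normalized to controls.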
Regarding `CC(C)Oc1ccc(C(=O)Nc2nncs2)cn1`, the cytotoxicity at 10 µM is -7.94%. `COc1ccc(-c2cc(CC3(NCc4ccc(C)o4)COC3)no2)cc1`: the cytotoxicity at 10 µM is -5.88%.

As to `O=S(=O)(Cc1ccc(F)cc1)N1CCN(CC(O)C2CC2)CC1` (configuration not stated), the cytotoxicity at 10 µM was 4.77%. Turning to `O=C1CC(NS(=O)(=O)c2ccc(F)c(Cl)c2)CN1` (configuration not stated), the cytotoxicity at 10 µM turned out to be 6.32%. As for `Cn1nc(CNC(=O)c2ccc3nsnc3c2)c2c1CCOC2`, the cytotoxicity at 10 µM stood at 6.53%. In the case of `OCc1cnc(Nc2ccccc2)nc1` it was 11.3%; in that of `FC1(F)CCNCC12CCN(c1ncccn1)C2` (configuration not stated), 6.65%. Turning to `CC(C)(C)c1noc(-c2ccnc(-n3cnc(C(=O)O)c3)c2)n1`, the cytotoxicity at 10 µM came out at 5.41%. For the compound `CCOC(=O)N1CCN(C(=O)c2snnc2-c2ccccc2)CC1`, the cytotoxicity at 10 µM came out at 0.847%. `CNC(=O)c1cc2c(nc1NCC(C)C)CCN(S(=O)(=O)C1CC1)CC2`: the cytotoxicity at 10 µM was -4.88%. `CCCn1nccc1C(=O)Nc1ncc(C)s1`: the cytotoxicity at 10 µM is 8.05%.

`Cc1nn(C)c(C)c1CN(C)c1nc(C2CC2)nc2c(C)nn(C)c12`: the cytotoxicity at 10 µM was 3.98%. With `Cc1cn[nH]c1C1COCCN1C(=O)c1ccc2c(c1)CCCC2` (configuration not stated), the cytotoxicity at 10 µM is -0.21%. Regarding `Cc1cc(N2CCCC(O)(CN(C)C(=O)CCN)C2)c2cnccc2n1` (configuration not stated), the cytotoxicity at 10 µM was -1.49%.

As to `Cn1cc(C2=NOC(C(=O)NC3(c4ccccc4)CCCC3)C2)cn1` (configuration not stated), the cytotoxicity at 10 µM was -0.34%.

Turning to `Cc1cc(O)cc(C2CCCN2C(=O)c2ccn(C)n2)n1` (configuration not stated), the cytotoxicity at 10 µM was -2.82%.

As to `Fc1cccc(CN2CCC(c3noc(-c4ccccn4)n3)CC2)c1F`, the cytotoxicity at 10 µM was -12.8%. Regarding `Cc1cnc(C2(C)CCN(Cc3cscn3)CC2)s1`, the cytotoxicity at 10 µM was -22.5%. Turning to `Cc1nn(C)c(C)c1-c1cnc(C2CCCN(S(C)(=O)=O)C2)cn1` (configuration not stated), the cytotoxicity at 10 µM was -11.3%.

Turning to `CN(C)C(=O)C1CCc2nnc(C(C)(C)C)n21` (configuration not stated), the cytotoxicity at 10 µM was 3.13%. With `CC(CNC(=O)c1cccc(-n2cccn2)n1)Cn1ccnc1` (configuration not stated), the cytotoxicity at 10 µM was 7.73%.

In the case of `O=C(NC(CC(F)(F)F)c1ccc(Cl)cc1)c1nc(=O)[nH][nH]1` (configuration not stated), the cytotoxicity at 10 µM was -5.11%. On to `CC(C#N)CN(C)C(=O)CCNC(=O)C(C)(C)C` (configuration not stated), for which the cytotoxicity at 10 µM is 0.843%. In the case of `C=C(C)Cn1cc(C(N)=O)nc1C1CC1` it was 14.5%.

Consider `CCC1COCCN1C(=O)CNC(=O)c1ccc2c(c1)CCC2` (configuration not stated), for which the cytotoxicity at 10 µM came out at 8.08%.

`OCCN1CCN(Cc2cn(-c3ccccc3)nn2)CC1`: the cytotoxicity at 10 µM came to 1.42%.

For `CCN(CC)CCCC(C)NC(=O)c1cccnc1-n1cccn1` (configuration not stated), the cytotoxicity at 10 µM was -0.595%.

In the case of `O=C(NC1CCN(C2CC2)CC1)c1cn(-c2ccc(Cl)cc2)nn1`, the cytotoxicity at 10 µM is -2.87%.

On to `CC(C)N1CCC(NC(=O)NCc2ccccc2)CC1`, for which the cytotoxicity at 10 µM is 5.89%. Turning to `NS(=O)(=O)CCN1CCN(c2cc(F)ccc2F)CC1`, the cytotoxicity at 10 µM was -14.4%. Consider `Cc1nnc2n1CCN(CC(=O)NC(C)c1cc3ccccc3o1)C2` (configuration not stated), for which the cytotoxicity at 10 µM was -9.79%.

On to `O=C(NCc1ccccc1Cn1ccnc1)N1CCSCC1`, for which the cytotoxicity at 10 µM turned out to be 3.9%. For `CC(C)N1CCCC(N2CCOC3(CCCC3)C2)C1=O` (configuration not stated), the cytotoxicity at 10 µM was -7.33%. As for `O=C(c1cnn(-c2ccccc2)c1)N1CCN(c2cnccn2)CC1`, the cytotoxicity at 10 µM was found to be 5.37%. `CC(C)C(=O)Nc1cc(C(C)(C)C)nn1-c1ccccn1`: the cytotoxicity at 10 µM was -4.1%.

Turning to `CNS(=O)(=O)CCCn1nnc(-c2ccc(F)c(C)c2)n1`, the cytotoxicity at 10 µM is -1.52%. On to `Cc1nn(C)c(C)c1NC(=O)CN1CCCC1c1noc(C(C)C)n1` (configuration not stated), for which the cytotoxicity at 10 µM is -1.08%. Take `CN(C)S(=O)(=O)Nc1ccc(-n2nccc2C(F)(F)F)cc1`: the cytotoxicity at 10 µM was found to be 5.65%. For `CC(=O)N1CCCC1c1cccc(C)c1C` (configuration not stated), the cytotoxicity at 10 µM is 10.8%. Consider `CN(Cc1ncnn1C)c1ccnc(Cc2ccccc2)n1`, for which the cytotoxicity at 10 µM is -1.92%.

Take `CS(=O)(=O)CCCC(=O)N1CCN(CC2CC2)c2ccccc21`: the cytotoxicity at 10 µM was -3.2%.

For the compound `COc1ccccc1C(C)CC(=O)N1CCCS1(=O)=O` (configuration not stated), the cytotoxicity at 10 µM is -11.6%.

In the case of `CCc1ccc(CN(C(=O)CCn2cc(S(N)(=O)=O)cn2)C2CC2)cc1`, the cytotoxicity at 10 µM is 6.37%. As for `CN(Cc1cccc(OC(F)(F)F)c1)Cc1cnn(C)c1`, the cytotoxicity at 10 µM is -3.41%. As for `CCC(CC)CS(=O)(=O)NC(=O)C1CCCC1`, the cytotoxicity at 10 µM is -13.3%.

For the compound `COc1ccc2c(ccn2CC(=O)N2CCCC2Cn2cccn2)c1` (configuration not stated), the cytotoxicity at 10 µM was -0.429%. As to `COc1ccccc1C(C)Nc1ncc(C(N)=O)cc1Cl` (configuration not stated), the cytotoxicity at 10 µM amounted to 8.74%. In the case of `CC(C)CCNC(=O)c1ccc(-c2ccco2)[nH]c1=O` it was -9.62%; in that of `COc1ccc(NC(=O)N2CCN(c3ncccn3)CC2)cn1`, 1%; in that of `CN(Cc1cnn(C)c1)C(=O)Cn1c(CS(C)(=O)=O)nc2ccccc21`, 1.05%. Regarding `CCN(CC)C(=O)c1ccc(-c2ccsc2)nc1C`, the cytotoxicity at 10 µM was -13.4%. As to `O=C(c1cscn1)N1CCc2ncnc(-c3ccncc3)c2CC1`, the cytotoxicity at 10 µM was -4.71%. In the case of `CN(C)C(=O)c1ccc(-c2cccc3c2CCNC3)o1`, the cytotoxicity at 10 µM was -0.537%. Consider `Cc1nc(C(C)C)sc1C(=O)N1CCN(C2CN3CCC2CC3)CC1` (configuration not stated), for which the cytotoxicity at 10 µM was 3.79%. In the case of `CC(C)=CCN1CCN(C(=O)c2cc(C)n[nH]2)[C@H]2CS(=O)(=O)C[C@H]21`, the cytotoxicity at 10 µM is -6.9%.

As for `NC(=O)c1ccc(-c2nc3c(c(=O)[nH]2)CCNC3)cc1`, the cytotoxicity at 10 µM was 1.37%. Take `CC(C)Oc1ccc(CN2CCN3CCN(C)CC3C2)cc1CO` (configuration not stated): the cytotoxicity at 10 µM is -3.42%. As to `CNCCCNC1CCN(c2ccc(-n3ccnc3)cc2)CC1`, the cytotoxicity at 10 µM is -3.03%.

Regarding `O=C(c1cccc(C2CCNC2)c1)N1CCC(c2ncc[nH]2)CC1` (configuration not stated), the cytotoxicity at 10 µM is -5.03%. As to `CCn1c(C2CCCNC2)nn(CCn2cncn2)c1=O` (configuration not stated), the cytotoxicity at 10 µM is -18.1%.

`Cc1c[nH]c(CN2CCN(C)C3(CCC(=O)N(CC4CC4)CC3)C2)n1` (configuration not stated): the cytotoxicity at 10 µM was -5.54%. On to `COC[C@H]1CCC[C@H]1Nc1ncnc2c1CCNCC2`, for which the cytotoxicity at 10 µM was -11.2%. `CCOc1ccc(C(=O)N2Cc3cnc(CC)nc3C2)o1`: the cytotoxicity at 10 µM was 3.34%.

Consider `CSCCC(=O)N1CCC(c2nccn2Cc2cscn2)CC1`, for which the cytotoxicity at 10 µM was 1.41%.

Take `Cc1ccc(C(C(=O)NCCc2nc(C)cc(C)n2)N(C)C)cc1` (configuration not stated): the cytotoxicity at 10 µM is -1.3%. The same measure for `CSCCC1CC(=O)Nc2cc(O)c(C)cc21` (configuration not stated): 1.97%. In the case of `CC(C)=CCN1CCN(C(=O)c2cc(C(C)C)no2)[C@H]2CS(=O)(=O)C[C@H]21` it was -7.86%. On to `CC(C1CCN(Cc2ccc(N(C)C)nc2)CC1)N(C)C` (configuration not stated), for which the cytotoxicity at 10 µM was -1.75%. As to `Cc1nc(CN2CC(Cc3ccccc3)CC2=O)no1` (configuration not stated), the cytotoxicity at 10 µM stood at 2.42%.

Regarding `C/C=C(\C)CN1C[C@H](NC(=O)c2cnc(O)cn2)C[C@H]1C(=O)NCC`, the cytotoxicity at 10 µM came out at 7.31%.

With `CN1CCCN(C[C@@H]2CN(C(=O)CC3CCC3)C[C@@H]2CO)CC1`, the cytotoxicity at 10 µM is -9.11%.

On to `Cc1cc2nc(C(C)C)cc(N[C@H](C(N)=O)C(C)C)n2n1`, for which the cytotoxicity at 10 µM is -1.66%. As to `Cc1ccc2c(c1)c(CNC(=O)C1CCN(C(C)C)CC1)nn2C`, the cytotoxicity at 10 µM is -14.8%. The same measure for `Cc1cc(C)n(CC2CCCN2C(=O)c2cn[nH]c2C)n1` (configuration not stated): -11.6%; for `CC(=O)N(Cc1ncc(C(C)C)o1)C1CCN(CCC#N)C1` (configuration not stated): -6.39%. For `C1CC(c2nnc(CN3CCCC3c3noc(C4CC4)n3)o2)C1` (configuration not stated), the cytotoxicity at 10 µM is -7.77%. In the case of `O=C(NCc1csc(Br)c1)N1CCOCC1`, the cytotoxicity at 10 µM was -7.45%. `Cc1noc(C2CCN(C(=O)CCc3ccccn3)CC2)n1`: the cytotoxicity at 10 µM is -3.25%. Regarding `Cc1ccc(-c2cc(C(=O)NCCN3CCCS3(=O)=O)[nH]n2)o1`, the cytotoxicity at 10 µM is -7.98%. The same measure for `Cc1cccnc1NC(=O)N(CCO)Cc1ccsc1`: -11.3%; for `COC(=O)c1cc(C(=O)N2CCCCCC2)n(-c2ccccc2)n1`: -5.33%. Take `OC(CN1CCN(Cc2nnc(C3CC3)o2)CC1)c1ccccc1` (configuration not stated): the cytotoxicity at 10 µM was -6.82%.

For `Fc1cccc(-n2ccc(CN3CCCCC3Cn3cncn3)n2)c1` (configuration not stated), the cytotoxicity at 10 µM is -3.81%.

Take `Cc1cc(C)n(CC2CCCN2CC(=O)NC2CCOCC2)n1` (configuration not stated): the cytotoxicity at 10 µM is -5.23%. In the case of `CC(NCc1ccc(OCC(N)=O)cc1)c1ccc(Cl)c(Cl)c1` (configuration not stated) it was -5.25%.

Consider `Cc1cncc(C(=O)N2C[C@@H]3CN(S(C)(=O)=O)CCO[C@@H]3C2)c1`, for which the cytotoxicity at 10 µM was -4.87%. Take `c1ccc(CN2CCC3(CC2)CN(c2ccccn2)CCO3)nc1`: the cytotoxicity at 10 µM was -6.38%.

In the case of `O=C(O)[C@]12CCCN(Cc3cccs3)C[C@H]1CN(c1ncccn1)C2`, the cytotoxicity at 10 µM stood at 7.58%. In the case of `CN1CCC2(COCc3cnc(-c4ccccc4)nc32)C1` (configuration not stated), the cytotoxicity at 10 µM was -1.5%. For `CCn1ncc2c1C(COC)CN(c1ncc(F)cn1)C2` (configuration not stated), the cytotoxicity at 10 µM was 14.6%. Consider `O=C(C1CN(CC2CC2)CC12CCOCC2)N1CCOCC1` (configuration not stated), for which the cytotoxicity at 10 µM worked out at 6.07%. Take `CCC(=O)N1CCC2(CCN(Cc3cccc(F)c3)CC2)CC1`: the cytotoxicity at 10 µM was -4.82%. In the case of `CN1CCN(C(=O)[C@H]2C[C@H]3[C@H](CCN3Cc3cccs3)O2)CC1` it was -7.64%.

`O=C(CCc1cccnc1)N1CCC2(CCN(CC3CCCC3)C2)C1` (configuration not stated): the cytotoxicity at 10 µM was found to be 3.82%. Take `CC(=O)N1C[C@H]2CC[C@@H](C1)N(S(=O)(=O)c1ccccc1Cl)C2`: the cytotoxicity at 10 µM was -4%. As to `CS(=O)(=O)N1C[C@H]2CC[C@@H](C1)N(CCC(=O)NCc1ccccc1F)C2`, the cytotoxicity at 10 µM was -11%. As for `CC(C)CNC(=O)N1C[C@@H]2C[C@H](C(=O)NCc3ccccc3)[C@H](C1)O2`, the cytotoxicity at 10 µM is -0.924%.
